Assay results as given in ChEMBL document CHEMBL5385922 (J Med Chem, 2024).
Calls of active or inactive are those of the source. No cut-off for these calls is given here.

Tests used:
Platelet [1] = experiment: Inhibition of tumor cell-induced platelet secretion in human platelets assessed as inhibition of A549-induced PDGF secretion at 1 to 5 uM by ELISA; type: functional, cell-based; settings: dose 1-5 µM
Summary of the method: (§1)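 Washed human platelets were co-incubated with A549 cells under TCIPA conditions (0.375% plasma, stirred, 37 °C) for 25 min in the aggregometer, then centrifuged at 13,000g for 1 min. Supernatant PDGF-BB measured by ELISA and ATP by bioluminescent assay. Mean ± SEM, at least three independent experiments.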

Platelet [2] = experiment: Antiplatelet activity against tumor cells-stimulated human platelets assessed as inhibition of RPMI-8226 cells-induced platelet aggregation at 2 uM by turbidometric aggregometry; type: functional, cell-based
Summary of the method: (§2)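 Washed human platelets from ACD-anticoagulated blood of healthy volunteers, stirred at 1200 rpm, 37 °C, in 0.375% plasma. Aggregation was induced by A549 (1 × 10^4 cells/mL), MDA-MB-231 (1 × 10^2 cells/mL) or RPMI8226 (1 × 10^5 cells/mL) cells. Read-out is the maximal increase in light transmission by turbidimetric aggregometry. n = 3.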

Platelet [3] = experiment: Inhibition of tumor cell-induced platelet secretion in human platelets assessed as inhibition of A549-induced ATP secretion at 1 to 5 uM by bioluminescent assay; type: functional, cell-based; settings: dose 1-5 µM; summary of the method: as §1
[4] = biological target: T1, Protein disulfide-isomerase (Homo sapiens, UniProt P07237); experiment: Covalent inhibition of human recombinant PDI assessed as inhibition of E-GSH formation using Di-E-GSSG as substrate at 10 uM measured for 60 mins in presence of DTT and 1 mM GSH by fluorescence based analysis
Summary of the method: (§3)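 Human rPDI incubated with compounds at 10 μM in the presence of DTT (5 μM) or GSH (1 mM). PDI activity read by Di-E-GSSG assay (E-GSH fluorescence). Mean ± SEM of three independent experiments.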
Target sequence in this assay (P07237 18-508 limits assumed): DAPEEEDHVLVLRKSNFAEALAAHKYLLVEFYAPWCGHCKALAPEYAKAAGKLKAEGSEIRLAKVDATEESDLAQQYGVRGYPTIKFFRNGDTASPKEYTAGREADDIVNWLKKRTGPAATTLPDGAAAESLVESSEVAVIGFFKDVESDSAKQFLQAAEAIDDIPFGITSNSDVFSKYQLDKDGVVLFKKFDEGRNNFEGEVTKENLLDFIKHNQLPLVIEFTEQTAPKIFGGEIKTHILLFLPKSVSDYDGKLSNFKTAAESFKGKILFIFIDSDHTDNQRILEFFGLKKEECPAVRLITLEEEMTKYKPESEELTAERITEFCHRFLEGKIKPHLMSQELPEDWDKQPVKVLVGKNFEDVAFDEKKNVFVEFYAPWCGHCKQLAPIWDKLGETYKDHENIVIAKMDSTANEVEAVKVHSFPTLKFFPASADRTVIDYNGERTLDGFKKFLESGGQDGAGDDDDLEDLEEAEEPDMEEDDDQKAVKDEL

A549 [5] = experiment: Cytotoxicity against human A549 cells assessed as reduction in cell viability at 0.5 to 2 uM incubated for 48 hrs by trypan bue exclusion assay; type: functional, cell-based; settings: dose 0.5-2 µM
Platelet [6] = experiment: Antiplatelet activity against tumor cells-stimulated human platelets assessed as inhibition of MDA-MB-231 cells-induced platelet aggregation at 2 uM by turbidometric aggregometry; type: functional, cell-based; summary of the method: as §2
U-87 MG = experiment: Cytotoxicity against human U87 cells assessed as reduction in cell viability incubated for 24 hrs by resazurin assay; type: functional, cell-based, U-87MG ATCC
Summary of the method: (§4)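 Cell lines kept at 37 °C in humidified 5% CO2. Cells exposed to compounds for 24 h with DMSO control; viability measured by resazurin assay. Mean ± SEM, n = 3.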

Platelet [7] = experiment: Antiplatelet activity against tumor cells-stimulated human platelets assessed as inhibition of A549 cells-induced platelet aggregation at 2 uM by turbidometric aggregometry; type: functional, cell-based; summary of the method: as §2
A549 [8] = experiment: Inhibition of platelet-enhanced cell growth in human A549 cells assessed as reduction in cell viability at 0.5 to 2 uM co-incubated with platelets for 48 hrs by trypan blue exclusion assay; type: functional, cell-based; settings: dose 0.5-2 µM
Summary of the method: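 A549 cells (1 × 10^4/well) co-incubated with washed human platelets (1 × 10^7/well) in 0.375% plasma for 48 h at 37 °C, 5% CO2. After PBS washing, viable cancer cells counted by trypan blue exclusion. Mean ± SEM, at least three independent experiments.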

[9] = GSH reactivity in aqueous solution assessed as GSH-adduct formation at 400 uM incubated for 30 mins in presence of GSH by UPLC-MS analysis; type: physicochemical; settings: buffer, 0.5 h
Summary of the method: (§5)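 Compounds (400 μM) incubated in water with or without GSH (4 mM) at 37 °C for 30 min. Diluted 1:1 with methanol, then analysed by UPLC-MS on a BEH C18 column (water/acetonitrile gradient, 0.4 mL/min, 40 °C) in positive/negative ion mode.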

RPMI-8226 [10] = experiment: Cytotoxicity against human RPMI-8226 cells assessed as reduction in cell viability at 0.001 to 10 uM incubated for 72 hrs by resazurin assay; type: functional, cell-based; settings: dose 0.001-10 µM
Summary of the method: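 RPMI8226 cells exposed to compounds for 72 h at 37 °C, 5% CO2 with DMSO control; viability measured by resazurin assay, n = 4.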

[11] = biological target: T1, Protein disulfide-isomerase; experiment: Covalent inhibition of PDI (unknown origin) by GSSG fluorescence assay
Target sequence in this assay (P07237 whole entry): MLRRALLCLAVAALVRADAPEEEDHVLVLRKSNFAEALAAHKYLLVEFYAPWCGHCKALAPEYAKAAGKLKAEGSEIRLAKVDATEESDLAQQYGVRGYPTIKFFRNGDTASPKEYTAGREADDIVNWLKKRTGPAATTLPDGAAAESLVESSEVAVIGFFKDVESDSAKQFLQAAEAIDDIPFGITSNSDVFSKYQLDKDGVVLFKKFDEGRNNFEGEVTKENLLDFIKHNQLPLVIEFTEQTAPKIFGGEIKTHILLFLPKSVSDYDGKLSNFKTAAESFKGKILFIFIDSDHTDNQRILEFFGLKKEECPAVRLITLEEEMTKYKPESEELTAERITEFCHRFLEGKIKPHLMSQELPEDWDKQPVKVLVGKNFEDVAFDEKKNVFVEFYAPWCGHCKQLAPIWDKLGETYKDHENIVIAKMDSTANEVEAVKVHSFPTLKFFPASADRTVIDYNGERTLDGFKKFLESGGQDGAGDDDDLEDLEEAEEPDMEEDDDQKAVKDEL

[12] = biological target: T2, Protein disulfide-isomerase A4 (Homo sapiens, UniProt P13667); experiment: Inhibition of human recombinant ERp72 assessed as inhibition of E-GSH formation using Di-E-GSSG as substrate measured for 60 mins in presence of DTT by fluorescence based analysis
T2 sequence (P13667 whole entry): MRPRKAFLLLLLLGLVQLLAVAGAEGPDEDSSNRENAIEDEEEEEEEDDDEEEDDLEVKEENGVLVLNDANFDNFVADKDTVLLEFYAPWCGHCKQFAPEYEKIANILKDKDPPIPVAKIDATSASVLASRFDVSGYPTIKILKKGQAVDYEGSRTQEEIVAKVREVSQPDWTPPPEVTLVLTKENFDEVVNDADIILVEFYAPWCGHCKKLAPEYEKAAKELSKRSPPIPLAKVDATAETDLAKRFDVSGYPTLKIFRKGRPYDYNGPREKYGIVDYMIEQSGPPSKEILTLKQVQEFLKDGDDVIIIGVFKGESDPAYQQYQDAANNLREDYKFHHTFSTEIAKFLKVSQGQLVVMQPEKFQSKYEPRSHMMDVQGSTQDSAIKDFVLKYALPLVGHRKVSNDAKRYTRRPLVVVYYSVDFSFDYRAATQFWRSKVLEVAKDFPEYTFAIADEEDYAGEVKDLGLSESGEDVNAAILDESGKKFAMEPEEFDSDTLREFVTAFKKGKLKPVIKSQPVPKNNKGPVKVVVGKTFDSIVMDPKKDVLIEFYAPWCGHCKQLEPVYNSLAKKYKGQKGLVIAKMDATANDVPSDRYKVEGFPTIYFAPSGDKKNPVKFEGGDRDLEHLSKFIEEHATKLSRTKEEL
Summary of the method: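 Recombinant human ERp72 reductase activity measured with Di-E-GSSG substrate, started with DTT, by fluorometry of E-GSH formation. Mean ± SEM, n = 3.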

[13] = biological target: T1, Protein disulfide-isomerase; experiment: Covalent inhibition of PDI (unknown origin) by insulin aggregation assay
Target sequence in this assay (P07237 whole entry): as the sequence (P07237 whole entry) above

Platelet [14] = experiment: Antiplatelet activity against tumor cells-stimulated human platelets assessed as inhibition of MDA-MB-231 cells-induced platelet aggregation at 100 uM by turbidometric aggregometry; type: functional, cell-based; summary of the method: as §2
Platelet [15] = experiment: Antiplatelet activity against tumor cells-stimulated human platelets assessed as inhibition of A549 cells-induced platelet aggregation at 100 uM by turbidometric aggregometry; type: functional, cell-based; summary of the method: as §2
Platelet [16] = experiment: Inhibition of tumor cell-induced platelet secretion in human platelets assessed as inhibition of A549-induced PDGF secretion at 100 uM by ELISA; type: functional, cell-based; summary of the method: as §1
Platelet [17] = experiment: Antiplatelet activity against tumor cells-stimulated human platelets assessed as inhibition of RPMI-8226 cells-induced platelet aggregation at 100 uM by turbidometric aggregometry; type: functional, cell-based; summary of the method: as §2
Platelet [18] = experiment: Inhibition of tumor cell-induced platelet secretion in human platelets assessed as inhibition of A549-induced ATP secretion at 100 uM by bioluminescent assay; type: functional, cell-based; summary of the method: as §1
Platelet [19] = experiment: Antiplatelet activity in human platelets assessed as inhibition of U46619-induced platelet aggregation by turbidimetric analysis; type: functional, cell-based
Summary of the method: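 Washed human platelets from ACD-anticoagulated volunteer blood, stimulated with U46619 (1 μM). Aggregation measured turbidimetrically under stirring (1200 rpm) at 37 °C as the maximal increase in light transmission.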

[20] = Stability of the compound in aqueous solution at 400 uM measured after 30 mins by UPLC-MS analysis; type: physicochemical; settings: buffer, 0.5 h; summary of the method: as §5
[21] = biological target: T1, Protein disulfide-isomerase; experiment: Non-covalent inhibition of human recombinant PDI assessed as inhibition of E-GSH formation using Di-E-GSSG as substrate at 10 uM measured for 60 mins in presence of DTT and 1 mM GSH by fluorescence based analysis; summary of the method: as §3
Target sequence in this assay (P07237 18-508 limits assumed): as the sequence (P07237 18-508 limits assumed) above

A549 [22] = experiment: Cytotoxicity against human A549 cells assessed as reduction in cell viability incubated for 24 hrs by resazurin assay; type: functional, cell-based; summary of the method: as §4
Platelet [23] = experiment: Antiplatelet activity in human platelets assessed as inhibition of U46619-induced platelet aggregation upto 40 uM by turbidimetric analysis; type: functional, cell-based
MDA-MB-231 = experiment: Cytotoxicity against human MDA-MB-231 cells assessed as reduction in cell viability incubated for 24 hrs by resazurin assay; type: functional, cell-based; summary of the method: as §4
Platelet [24] = experiment: Antiplatelet activity in human platelets assessed as inhibition of collagen-induced platelet aggregation upto 40 uM by turbidimetric analysis; type: functional, cell-based
RPMI-8226 [25] = experiment: Cytotoxicity against human RPMI-8226 cells assessed as reduction in cell viability incubated for 24 hrs by resazurin assay; type: functional, cell-based; summary of the method: as §4
[26] = biological target: T1, Protein disulfide-isomerase; experiment: Non-covalent inhibition of PDI (unknown origin) by GSSG fluorescence assay
Target sequence in this assay (P07237 whole entry): as the sequence (P07237 whole entry) above

Platelet [27] = experiment: Inhibition of tumor cell-induced platelet secretion in human platelets assessed as inhibition of A549-induced ATP secretion at 1 uM by bioluminescent assay; type: functional, cell-based; summary of the method: as §1
Platelet [28] = experiment: Antiplatelet activity against tumor cells-stimulated human platelets assessed as inhibition of MDA-MB-231 cells-induced platelet aggregation at 1 uM by turbidometric aggregometry; type: functional, cell-based; summary of the method: as §2
Platelet [29] = experiment: Antiplatelet activity against tumor cells-stimulated human platelets assessed as inhibition of RPMI-8226 cells-induced platelet aggregation at 1 uM by turbidometric aggregometry; type: functional, cell-based; summary of the method: as §2
Platelet [30] = experiment: Antiplatelet activity against tumor cells-stimulated human platelets assessed as inhibition of A549 cells-induced platelet aggregation at 1 uM by turbidometric aggregometry; type: functional, cell-based; summary of the method: as §2
Platelet [31] = experiment: Inhibition of tumor cell-induced platelet secretion in human platelets assessed as inhibition of A549-induced PDGF secretion at 1 uM by ELISA; type: functional, cell-based; summary of the method: as §1

Which results are given for `CC(=O)O[C@@H]1O[C@H](CSC2=CC(=O)c3cccc(O)c3C2=O)[C@@H](OC(C)=O)[C@H](OC(C)=O)[C@H]1OC(C)=O`?
inhibition (Platelet [1]): Active; Activity (Platelet [2]): Active; inhibition (Platelet [3]): Active; inhibition [4]: Active; Activity (A549 [5]): inactive; Activity (Platelet [6]): Active; IC50 (U-87 MG): > 20 µM; Activity (Platelet [7]): Active; inhibition (A549 [8]): Active

What does the source list for `CC(=O)OC[C@H]1O[C@@H](SC2=C(c3ccc(O)cc3O)C(=O)c3c(O)cccc3C2=O)[C@H](OC(C)=O)[C@@H](OC(C)=O)[C@@H]1OC(C)=O`?
inhibition [4]: Active; Activity [9]: Active

Which Activity (RPMI-8226 [10]) does the source give for `COc1ccc(N2C(=O)/C(=C\c3ccc([N+](=O)[O-])s3)SC2=S)cc1` here?
The Activity was “Active”.

And the IC50 [11]?
Its IC50 is 2.9 µM.

For `COc1cccc(SC2=CC(=O)c3cccc(O)c3C2=O)c1`, which inhibition [4] is on record?
The inhibition was “Active”.

What does the source list for `CC(=O)OC[C@H]1O[C@H](OC2=CC(=O)c3cccc(O)c3C2=O)[C@H](OC(C)=O)[C@@H](OC(C)=O)[C@@H]1OC(C)=O`?
IC50 [12]: 4.01 µM; inhibition (Platelet [1]): Active; Activity (Platelet [2]): Active; inhibition (Platelet [3]): Active; inhibition [4]: Active; Activity (A549 [5]): inactive; Activity (Platelet [6]): Active; Activity (Platelet [7]): Active; inhibition (A549 [8]): Active

Which IC50 [13] does the source give for `C#CC(=O)N(c1ccc(OC)cc1OC)C(C(=O)NCC(=O)OCC)c1cccs1` (stereo unspecified) here?
The IC50 was 10 µM.

Which results are given for `CC(=O)Oc1ccccc1C(=O)O` [ASPIRIN]?
Activity (Platelet [14]): inactive; Activity (Platelet [15]): inactive; inhibition (Platelet [16]): inactive; Activity (Platelet [17]): inactive; inhibition (Platelet [18]): inactive; IC50 (Platelet [19]): > 200 µM

With `COc1ccc(SC2=C(c3ccc(O)cc3O)C(=O)c3c(O)cccc3C2=O)cc1` as the compound, how does the Stability [20] read?
The Stability was “Stable”.

What about the Activity [9] of the same compound?
Its Activity is “Not Active”.

What about the inhibition [21] of the same compound?
The inhibition was “Active”.

For `CC(C)(C)CN(C(=O)CCl)C1CCS(=O)(=O)C1` (stereo unspecified), which IC50 (A549 [22]) is on record?
Its IC50 is “Not Active”.

What about the Activity (Platelet [23]) of the same compound?
Its Activity is “inactive”.

What about the IC50 (MDA-MB-231) of the same compound?
The IC50 was “Not Active”.

What about the Activity (Platelet [24]) of the same compound?
The Activity was “inactive”.

And the IC50 (RPMI-8226 [25])?
Its IC50 is “Not Active”.

Which IC50 [26] does the source give for `O=c1c(O[C@@H]2O[C@H](CO)[C@@H](O)[C@H](O)[C@H]2O)c(-c2ccc(O)c(O)c2)oc2cc(O)cc(O)c12` [ISOQUERCETIN] here?
Its IC50 is 7.1 µM.

And the inhibition [21]?
Its inhibition is “Active”.

What does the source list for `CCCSc1nc(N[C@@H]2C[C@H]2c2ccc(F)c(F)c2)c2nnn([C@@H]3C[C@H](OCCO)[C@@H](O)[C@H]3O)c2n1`?
inhibition (Platelet [27]): inactive; Activity (Platelet [28]): inactive; Activity (Platelet [29]): inactive; Activity (Platelet [30]): inactive; inhibition (Platelet [31]): inactive

With `C#CCCCNC(=O)[C@@H](CCNC(=O)[C@H](Cc1ccccc1)NC(=O)OC(C)(C)C)Cc1ccc(OS(=O)(=O)C=C)cc1` as the compound, how does the IC50 [13] read?
Its IC50 is 1.7 µM.
